# Measured values gathered from unrelated publications.
# Protocols differ between the studies behind these lines.
# Cell line: OVCAR-8
# Read-out: cell growth or viability
SMILES,method,concentration,time,endpoint,result
COc1cccc(Oc2ccccc2NC(=O)CNC(=O)c2cccc3ccccc23)c1,SRB,,48 h,GI50,692 nM
O=C1Nc2ccccc2C1=NNc1nnc2n1N=C(c1ccccc1)CS2,SRB,10 µM,,inhibition,41%
COc1cc(-c2ccc(-c3ccc(C(=N)N)nc3)s2)cc(OC)c1OC,SRB,,,GI50,2300 nM
COc1ccc(C(=O)/C=C/c2cccc(Cl)c2)cc1S(N)(=O)=O,SRB,,48 h,GI50,2800 nM
S=C([S][Au-][P+](CCCCCC[P+]([Au-][S]C(=S)n1cccn1)(c1ccccc1)c1ccccc1)(c1ccccc1)c1ccccc1)n1cccn1,,,,GI50,696 nM
COc1ccc(-c2ccc(-c3ccc(C(=N)N)nc3)s2)cc1Cl,SRB,,,GI50,2600 nM
COc1ccc(C(=O)/C=C/c2cccc(Cl)c2Cl)cc1S(N)(=O)=O,SRB,10 µM,,inhibition,164%
Cc1cc(C)n(C(=S)[S][Au][PH](CCCCCC[PH]([Au][S]C(=S)n2nc(C)cc2C)(c2ccccc2)c2ccccc2)(c2ccccc2)c2ccccc2)n1,,,,GI50,597 nM
